Measured values as given in ChEMBL document CHEMBL4342528, “Discovery of a First-in-Class Protein Arginine Methyltransferase 6 (PRMT6) Covalent Inhibitor” (J Med Chem, 2020).
The source made the active and inactive calls. No cut-off for these calls is given here.

Assays:
[1] = molecular target: Protein arginine N-methyltransferase 6 (Homo sapiens, UniProt Q96LA8); assay: Time dependent inhibition of human PRMT6 pre-incubated for 1 to 30 mins using [3H]SAM as donor and [3H]methylated biotin-labeled peptide as substrate by scintillation proximity assay; details: TDE = time-dependent effect
[2] = molecular target: Protein arginine N-methyltransferase 3 (Homo sapiens, UniProt O60678); assay: Inhibition of PRMT3 (unknown origin) expressed in HEK293T cells were co-transfected with GFP-tagged histone H4 peptide assessed as reduction in H4R3 arginine asymmetric dimethylation at 0.2 to 20 uM incubated for 20 hrs; type: cell-based
MCF7 = assay: Toxicity in human MCF7 cells assessed as reduction in cell viability up to 20 uM incubated for 3 days by CCK8 assay; type: cell-based; details: mcf7, 72 h
Summary of the method: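 Cells seeded 1×10^4 per well in triplicate, treated after 24 h with serial dilutions from 20 μM for 3 days; CCK-8 (WST-8) added, 4 h at 37 °C, absorbance at 450 nm; mean ± SD of three replicate experiments.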

[3] = molecular target: Histone-lysine N-methyltransferase EHMT1 (Homo sapiens) (UniProt Q9H9B1); assay: Inhibition of GLP (unknown origin) assessed as reduction in incorporation of [3H]-labeled methyl group into biotinylated substrate using [3H-SAM] at 10 uM incubated for 1 hr by scintillation proximity assay
Summary of the method: (§1)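 Panel of 33 methyltransferases (22 PKMTs, 3 DNMTs, 8 PRMTs), each tested at 10 and 50 μM compound. Activity was read as ³H-methyl transfer from ³H-SAM in a radiometric assay done as previously described.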

[4] = molecular target: Histone-lysine N-methyltransferase SUV39H1 (Homo sapiens) (UniProt O43463); assay: Inhibition of SUV39H1 (unknown origin) assessed as reduction in incorporation of [3H]-labeled methyl group into biotinylated substrate using [3H-SAM] at 10 uM incubated for 1 hr by scintillation proximity assay; summary of the method: as §1
[5] = molecular target: Histone-lysine N-methyltransferase PRDM9 (Homo sapiens) (UniProt Q9NQV7); assay: Inhibition of PRDM9 (unknown origin) assessed as reduction in incorporation of [3H]-labeled methyl group into biotinylated substrate using [3H-SAM] at 10 uM incubated for 1 hr by scintillation proximity assay; summary of the method: as §1
[6] = molecular target: Histone-lysine N-methyltransferase ASH1L (Homo sapiens) (UniProt Q9NR48); assay: Inhibition of ASH1L (unknown origin) at 10 uM using [3H-SAM] and nucleosome as substrate incubated for 1 hr by scintillation proximity assay; summary of the method: as §1

Sequence of Protein arginine N-methyltransferase 3 (O60678 2-531 limits assumed): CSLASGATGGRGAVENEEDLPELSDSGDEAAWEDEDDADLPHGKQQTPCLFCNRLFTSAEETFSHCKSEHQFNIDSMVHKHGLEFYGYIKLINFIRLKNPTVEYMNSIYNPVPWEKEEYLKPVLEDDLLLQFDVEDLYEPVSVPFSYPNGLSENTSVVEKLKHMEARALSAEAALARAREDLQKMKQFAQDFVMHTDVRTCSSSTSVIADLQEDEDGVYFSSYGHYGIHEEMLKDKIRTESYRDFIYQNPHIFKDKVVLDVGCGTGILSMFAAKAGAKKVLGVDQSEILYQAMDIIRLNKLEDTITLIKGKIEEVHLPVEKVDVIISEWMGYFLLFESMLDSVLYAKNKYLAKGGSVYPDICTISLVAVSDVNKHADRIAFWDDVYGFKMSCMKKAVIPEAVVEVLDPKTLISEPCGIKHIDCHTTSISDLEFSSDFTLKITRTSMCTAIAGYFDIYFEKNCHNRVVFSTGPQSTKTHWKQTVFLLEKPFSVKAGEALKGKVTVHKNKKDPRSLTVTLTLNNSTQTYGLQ
Sequence of Histone-lysine N-methyltransferase EHMT1 (Homo sapiens) (Q9H9B1 whole entry): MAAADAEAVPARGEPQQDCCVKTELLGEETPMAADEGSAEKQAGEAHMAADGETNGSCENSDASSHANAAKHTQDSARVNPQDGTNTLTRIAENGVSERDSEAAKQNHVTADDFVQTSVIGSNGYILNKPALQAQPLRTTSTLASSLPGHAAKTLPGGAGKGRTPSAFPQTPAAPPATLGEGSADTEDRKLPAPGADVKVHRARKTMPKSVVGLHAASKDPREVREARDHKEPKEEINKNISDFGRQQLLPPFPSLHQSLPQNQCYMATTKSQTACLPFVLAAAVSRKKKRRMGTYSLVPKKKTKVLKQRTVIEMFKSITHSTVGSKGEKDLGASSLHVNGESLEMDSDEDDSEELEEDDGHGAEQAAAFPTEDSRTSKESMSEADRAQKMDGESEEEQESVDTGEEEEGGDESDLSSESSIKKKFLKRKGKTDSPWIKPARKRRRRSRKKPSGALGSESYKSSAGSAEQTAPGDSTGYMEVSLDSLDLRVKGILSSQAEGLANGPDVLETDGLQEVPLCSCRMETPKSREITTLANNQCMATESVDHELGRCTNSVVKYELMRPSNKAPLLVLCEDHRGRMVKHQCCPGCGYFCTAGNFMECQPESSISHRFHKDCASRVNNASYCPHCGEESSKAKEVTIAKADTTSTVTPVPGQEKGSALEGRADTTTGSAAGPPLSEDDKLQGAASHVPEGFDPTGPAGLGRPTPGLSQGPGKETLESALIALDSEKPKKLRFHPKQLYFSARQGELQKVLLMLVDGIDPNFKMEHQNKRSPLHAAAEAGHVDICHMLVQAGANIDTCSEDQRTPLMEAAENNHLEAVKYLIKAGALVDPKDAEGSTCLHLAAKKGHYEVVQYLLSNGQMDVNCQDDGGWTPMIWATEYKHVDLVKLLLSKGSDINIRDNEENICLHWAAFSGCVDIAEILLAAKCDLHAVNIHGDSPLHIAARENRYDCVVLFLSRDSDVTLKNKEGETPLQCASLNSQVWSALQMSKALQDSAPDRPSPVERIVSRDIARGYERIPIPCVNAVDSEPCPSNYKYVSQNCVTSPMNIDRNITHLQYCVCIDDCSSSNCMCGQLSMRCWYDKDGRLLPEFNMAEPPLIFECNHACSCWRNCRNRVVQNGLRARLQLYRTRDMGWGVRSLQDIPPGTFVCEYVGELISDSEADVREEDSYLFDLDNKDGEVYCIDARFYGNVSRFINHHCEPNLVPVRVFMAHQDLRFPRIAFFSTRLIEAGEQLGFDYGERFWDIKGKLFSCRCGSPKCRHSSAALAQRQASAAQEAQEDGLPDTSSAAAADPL
Sequence of Protein arginine N-methyltransferase 6 (Q96LA8 whole entry, looked up): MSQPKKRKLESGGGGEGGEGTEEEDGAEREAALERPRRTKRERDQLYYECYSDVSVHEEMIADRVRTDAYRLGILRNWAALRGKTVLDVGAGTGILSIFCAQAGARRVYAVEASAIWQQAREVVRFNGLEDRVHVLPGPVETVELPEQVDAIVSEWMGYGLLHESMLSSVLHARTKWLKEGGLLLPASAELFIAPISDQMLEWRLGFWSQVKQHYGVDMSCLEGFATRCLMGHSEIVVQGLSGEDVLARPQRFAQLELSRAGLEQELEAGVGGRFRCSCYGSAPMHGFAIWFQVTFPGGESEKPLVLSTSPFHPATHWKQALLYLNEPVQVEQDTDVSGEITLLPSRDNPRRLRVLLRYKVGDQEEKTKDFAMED
Sequence of Histone-lysine N-methyltransferase PRDM9 (Homo sapiens) (Q9NQV7 whole entry): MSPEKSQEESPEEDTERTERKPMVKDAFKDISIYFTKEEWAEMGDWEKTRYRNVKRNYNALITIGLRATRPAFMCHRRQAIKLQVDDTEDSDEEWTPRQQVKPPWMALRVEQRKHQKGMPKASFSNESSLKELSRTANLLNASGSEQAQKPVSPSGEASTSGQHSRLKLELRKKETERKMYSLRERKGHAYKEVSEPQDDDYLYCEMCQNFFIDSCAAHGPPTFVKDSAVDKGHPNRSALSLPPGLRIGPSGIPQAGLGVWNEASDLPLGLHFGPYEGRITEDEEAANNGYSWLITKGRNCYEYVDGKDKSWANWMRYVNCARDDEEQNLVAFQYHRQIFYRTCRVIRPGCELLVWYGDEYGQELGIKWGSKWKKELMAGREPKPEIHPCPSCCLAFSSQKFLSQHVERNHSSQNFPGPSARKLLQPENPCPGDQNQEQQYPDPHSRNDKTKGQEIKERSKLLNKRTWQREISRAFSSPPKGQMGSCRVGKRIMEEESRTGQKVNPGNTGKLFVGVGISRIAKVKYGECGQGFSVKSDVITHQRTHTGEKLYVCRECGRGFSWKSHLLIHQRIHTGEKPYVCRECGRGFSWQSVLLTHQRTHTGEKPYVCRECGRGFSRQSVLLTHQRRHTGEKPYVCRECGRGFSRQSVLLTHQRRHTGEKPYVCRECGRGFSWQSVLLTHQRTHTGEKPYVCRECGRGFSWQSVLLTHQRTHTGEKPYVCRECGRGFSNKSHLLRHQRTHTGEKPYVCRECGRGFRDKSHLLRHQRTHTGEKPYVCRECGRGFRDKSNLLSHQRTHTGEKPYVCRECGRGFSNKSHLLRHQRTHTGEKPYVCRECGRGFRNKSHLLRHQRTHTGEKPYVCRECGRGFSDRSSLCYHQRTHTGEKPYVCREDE
Sequence of Histone-lysine N-methyltransferase SUV39H1 (Homo sapiens) (O43463 whole entry): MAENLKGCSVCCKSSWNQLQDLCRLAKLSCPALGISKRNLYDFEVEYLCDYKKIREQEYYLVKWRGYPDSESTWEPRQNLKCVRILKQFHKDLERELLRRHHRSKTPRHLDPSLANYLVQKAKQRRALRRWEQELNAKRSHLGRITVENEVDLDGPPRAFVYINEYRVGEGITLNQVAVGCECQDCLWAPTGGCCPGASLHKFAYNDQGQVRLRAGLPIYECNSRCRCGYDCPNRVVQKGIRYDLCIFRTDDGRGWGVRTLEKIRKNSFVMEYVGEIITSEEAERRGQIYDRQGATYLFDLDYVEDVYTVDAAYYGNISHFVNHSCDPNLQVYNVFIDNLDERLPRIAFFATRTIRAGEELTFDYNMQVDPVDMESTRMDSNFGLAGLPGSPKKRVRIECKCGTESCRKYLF

For `C=CC(=O)Nc1cccc(-c2c[nH]cc2CN(C)CCN)c1`, the inhibition [1] was “Tde”, the inhibition [2] was “inactive” and the Activity (MCF7) was “Non-Toxic”. The inhibition [3] was “inactive”, the inhibition [4] was “inactive” and the inhibition [5] was “inactive”. For the same molecule, the inhibition [6] was “inactive”.
